# ChEMBL document CHEMBL1137792, “The immobilization of gossypol derivative on N-polyvinylpyrrolidone increases its water solubility and modifies membrane-active properties” (J Med Chem, 2009)
# Legend:
# [1] = Effect on nonenergized Wistar rat liver mitochondrial membrane permeability assessed as increase in permeability to Ba2+ ion at 20 uM; type: ADME, mitochondria, Mitochondria
# Method in brief: (§1)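 Passive swelling of nonenergized rat liver mitochondria (1.0 mg/mL protein) in iso-osmotic nitrate media, Tris-HNO3 pH 7.4, rotenone 0.33 μg/mL, 25 °C, stirred: KNO3 120 mM; Mg2+ and Ba2+ 80 mM; Ca2+ 40 mM with 120 mM sucrose. Absorbance decrease at 520 nm followed; swelling rates normalised to the K+ rate set as 1. Five recordings.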
# [2] = Effect on nonenergized Wistar rat liver mitochondrial membrane permeability assessed as increase in permeability to Ca2+ ion at 20 uM; type: ADME, mitochondria, Mitochondria; method in brief: as §1
# [3] = Toxicity in human erythrocytes assessed as reduction of membrane fluidity by fluorescent anisotropy; type: cell-based; details: erythrocyte
# Method in brief: (§2)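 Human erythrocyte ghosts (hypotonic Tris-HCl/EDTA lysis) diluted in PBS pH 7.4, 2 min at 37 °C with compound (0.05-0.75 μM final), then DPH 1 μM final, 15 min dark at room temperature; steady-state anisotropy, excitation 348/emission 426 nm; ratio to no-compound control (Ai/A0). Mean ± SEM, n=8.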
# [4] = Drug binding to Wistar rat liver mitochondrial membrane assessed as [14C] labeled megosin after 5 mins; type: ADME, tissue-based; details: in vitro
# Method in brief: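 Mitochondria (10 mg protein/mL) incubated with 14C-labeled compound (10 nmol/mg protein, 9.45 mCi/mmol) plus 50-fold unlabeled (500 nmol/mg) at 22 °C with stirring; vacuum filtration through nitrocellulose, two water rinses, filters dried 24 h and counted by liquid scintillation; bound label expressed as cpm and % of total radioactivity. Mean ± SEM, n=12.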
# [5] = Effect on nonenergized Wistar rat liver mitochondrial membrane permeability assessed as increase in permeability to potassium ion at 20 uM; type: ADME, mitochondria, Mitochondria; method in brief: as §1
# [6] = Toxicity in human erythrocytes assessed as reduction of membrane fluidity at 0.4 uM by fluorescent anisotropy relative to untreated control; type: cell-based; details: erythrocyte; method in brief: as §2
# [7] = Effect on nonenergized Wistar rat liver mitochondrial membrane permeability assessed as increase in permeability to Mg2+ ion at 20 uM; type: ADME, mitochondria, Mitochondria; method in brief: as §1
# [8] = Toxicity in Wistar rat erythrocytes assessed as induction of hemolysis at 50 uM; type: cell-based, Erythrocyte; details: read-out: Activity
# Method in brief: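 Freshly isolated, washed rat erythrocytes as 2% suspension in 140 mM NaCl, 10 mM Tris-citrate, 1 mM EDTA, pH 7.5, incubated 30 min at 37 °C with compound (20-100 μM range); spun at 1000g, supernatant OD540 read against water-lysed cells as 100%. Mean ± SEM, n=9.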
# [9] = Decrease in Wistar rat liver mitochondrial membrane fluidity assessed as rotational correlation times of spin probe at 0.15 uM by ESR; type: ADME, mitochondria, Mitochondria
# Method in brief: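 ESR of rat liver mitochondria (1 mg/mL protein) in 145 mM KCl, 10 mM Tris-HCl pH 7.4 with nitroxide spin probe added in ethanol to 10^-6 M final; 2 min incubation with compound (range 0.025-0.3 μM) before spectra; rotational correlation time τc derived. Mean ± SEM, n=9, three independent experiments.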
structure (smiles),measurement,setting,value
Cc1cc2c(c(O)c1-c1c(C)cc3c(c1O)/C(=C/NCCS(=O)(=O)[O-])C(=O)C(O)=C3C(C)C)/C(=C/NCCS(=O)(=O)[O-])C(=O)C(O)=C2C(C)C.[Na+].[Na+] [MEGOSIN],Activity,[1],Active
same,Activity,[2],Active
same,Activity,[3],Dose-dependent effect
same,Drug uptake,[4],88.2%
same,Activity,[5],Active
same,fold change (FC),[6],1.83
same,Activity,[7],Active
same,hemolysis at 50 µM,[8],68%
same,Activity,[9],32.1 ×10⁻¹⁰ s
